The results in this text go back to ChEMBL document CHEMBL1144733, “Design and synthesis of nitrate esters of aromatic heterocyclic compounds as pharmacological preconditioning agents” (2008).

The test system of assay [1] is Oryctolagus cuniculus. The experiment in a line: Increase in MDA level in New Zealand white rabbit at 1.3 mg/kg, iv after 20 mins of ischemia relative to control. It counts as functional, organism-based. The arrangement: dose 1.3 mg/kg. The procedure, abridged: (§1)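 Rabbit plasma sampled at baseline, 20 min ischemia, and 1 and 20 min reperfusion after 1.3 mg/kg iv (two boluses). MDA by N-methyl-2-phenyl-indole colorimetric kit: 0.2 ml plasma plus reagent and HCl, 45 C for 60 min, centrifuged, A586; MDA standard curve (2-20 lmol/ml); triplicate; mean ± SEM.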

For assay [2], the system named is Oryctolagus cuniculus. The experiment in a line: Increase in circulating cGMP level in New Zealand white rabbit at 1.3 mg/kg, iv after 20 mins of ischemia by enzyme immunoassay relative to control. It counts as functional, organism-based. The arrangement: dose 1.3 mg/kg. The method in brief:
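Plasma from rabbits dosed 1.3 mg/kg iv (40 and 1 min pre-ischemia) drawn at 20 min of sustained ischemia. cGMP by competitive enzyme immunoassay: alkaline phosphatase-cGMP conjugate plus polyclonal antibody, 2 h at 25 C shaking, p-nitrophenyl phosphate 1 h, read 450 nm corrected at 550 nm; concentration from standard curve.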

In assay [3] the test system is Oryctolagus cuniculus. The experiment in a line: Cardioprotective effect in New Zealand white rabbit assessed as reduction of infract size at 1.3 mg/kg, iv administered before 30 mins of ischemia and 3 hrs of reperfusion relative to control. The arrangement: scale not given: the % may be the effect or the level left. It counts as functional. The procedure, abridged:
(§2)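 Anesthetized (pentobarbital 30 mg/kg iv), ventilated male rabbits; regional myocardial ischemia 30 min, reperfusion 3 h. Total 1.3 mg/kg split into two iv boluses in 0.2 ml DMSO + 0.8 ml saline, 40 min and 1 min before ischemia; controls got vehicle. Microspheres delineated risk zone; 3 mm slices stained with 1% TTC, 20 min, 37 C; infarct/risk volume ratio (%). n = 5-10 per group.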

Assay [4] concerns Oryctolagus cuniculus. The experiment in a line: Decrease in MDA level in New Zealand white rabbit at 1.3 mg/kg, iv after 20 mins of reperfusion relative to control. It is filed as functional, organism-based. The arrangement: dose 1.3 mg/kg. The procedure, abridged: as §1
For assay [5], the system named is Oryctolagus cuniculus. The experiment in a line: Cardioprotective effect in New Zealand white rabbit assessed as reduction of infract size at 1.3 mg/kg, iv administered before 30 mins of ischemia and 3 hrs of reperfusion in presence of mitoKATP blocker 5-hydroxydecanoic acid relative to control. It counts as functional. The arrangement: scale not given: the % may be the effect or the level left. The procedure, abridged:
as §2

The test system of assay [6] is Oryctolagus cuniculus. The experiment in a line: Cardioprotective effect in New Zealand white rabbit assessed as reduction of infract size at 1.3 mg/kg, iv administered before 30 of mins ischemia and 3 hrs of reperfusion in presence of adenosine receptor blocker 8-(p-sulfonyl) theophylline relative to control. It is filed as functional. The arrangement: scale not given: the % may be the effect or the level left. The procedure, abridged:
as §2

Activity calls are given as the source filed them. The calls are words filed in the database; no cut-off is given here.

Turning to `O=C(NCCO[N+](=O)[O-])c1ccc2ccccc2n1`, the result in assay [1], in assay [2] and in assay [4] was Active. Further, the Activity in assay [3] is on record as 22.4%.

Turning to `O=[N+]([O-])OCCCCCCCCCCCn1cnc2c(N3CCCCC3)ncnc21`, the outcome in assay [2] and in assay [4] was Active.

As for `O=C(NCCO[N+](=O)[O-])c1cc2ccccc2[nH]1`, the outcome in assay [1], in assay [2] and in assay [4] was Active. The Activity came to 40.12% in assay [5] and 20.5% in assay [3].

Consider `O=[N+]([O-])OCCCCCCn1cnc2c(N3CCCCC3)ncnc21`, for which the Activity in assay [6] stood at 28.03%; in assay [5], 21.9%; in assay [3], 19.8%. Moreover, the result in assay [4] was Active.
